High-throughput results (PubChem BioAssay)
Runt-SMMHC FRET = inhibitors of human RUNX1 Runt domain binding to CBFb-SMMHC. Cerulean-Runt/Venus-CBFb-SMMHC FRET ratio 530/480, 1 h. inhibition, % at 20 µM. 220,000 compounds, 0.74% hits. AID 1434;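 active means mean inhibition across duplicate retests at 20 µM reaching about 50%, limit read from the data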;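 further: 0% = DMSO wells and 100% = wells with excess untagged CBFb-SMMHC; inhibitors lower the FRET ratio by blocking Runt binding to CBFb-SMMHC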
Target sequence (Q01196 whole entry, looked up, the tested form may be a part): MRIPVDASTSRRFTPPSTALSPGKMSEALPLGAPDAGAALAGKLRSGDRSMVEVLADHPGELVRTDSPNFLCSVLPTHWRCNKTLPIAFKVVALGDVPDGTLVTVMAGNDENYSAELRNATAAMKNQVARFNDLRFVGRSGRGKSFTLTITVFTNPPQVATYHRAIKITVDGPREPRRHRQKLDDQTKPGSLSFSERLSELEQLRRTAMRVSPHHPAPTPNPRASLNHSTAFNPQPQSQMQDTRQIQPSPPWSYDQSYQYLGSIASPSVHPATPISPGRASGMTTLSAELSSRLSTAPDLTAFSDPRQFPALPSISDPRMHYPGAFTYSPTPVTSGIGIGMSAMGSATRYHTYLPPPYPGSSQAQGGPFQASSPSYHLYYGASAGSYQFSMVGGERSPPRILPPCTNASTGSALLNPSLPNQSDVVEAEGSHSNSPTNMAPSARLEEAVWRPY
Target sequence (Q13951 whole entry, looked up, the tested form may be a part): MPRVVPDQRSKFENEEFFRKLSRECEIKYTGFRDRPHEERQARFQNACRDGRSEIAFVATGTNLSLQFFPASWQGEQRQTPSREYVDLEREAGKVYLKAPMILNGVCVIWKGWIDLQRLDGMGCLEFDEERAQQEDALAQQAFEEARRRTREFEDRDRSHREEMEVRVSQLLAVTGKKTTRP
M18AAP inhibitor = PfM18AAP enzyme inhibition; 290,000 compounds, 1.2% hits; inhibition, % at 7.35 µM; AID 1822; recombinant PfM18AAP, H-Glu-NHMec fluorogenic cleavage;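 active means inhibition above the campaign mean inhibition over all tested compounds plus 3 SD, cut at about 28% in these data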;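 further: 0% = plate median of test compound wells and 100% = 2 mM ZnCl2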
Hck Nef HTS = inhibitors of human Hck kinase activated by Nef | Recombinant Hck-YEEI plus Nef, Z-Lyte FRET kinase assay | inhibition, % at 20 µM | 220,000 compounds, 0.68% hits;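 active means Hck-Nef kinase inhibition above about 50%, limit read from the data; inactive means inhibition below that limit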;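 further: 0% = DMSO with Hck plus Nef and 100% = Hck alone without Nef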
Runt-CBFb FRET = inhibitors of human RUNX1 Runt domain binding to CBFb; Cerulean-Runt/Venus-CBFb FRET ratio 530/480, 1 h; inhibition, % at 20 µM; 220,000 compounds, 0.46% hits;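 active means inhibition over about 50% at 20 µM in the single-dose screen, limit read from the data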;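 further: 0% = DMSO wells and 100% = excess unlabeled CBFb competitor control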
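Reagent – Venus-CBFb binding partner, 100 nM · Assay system – Cerulean-tagged RUNX1 Runt domain (FRET donor) fusion protein · Input – 100 nM per protein · Incubation – two 1 h room-temperature incubations shielded from light · Measured by – FRET fluorescence · Medium – Tris buffer pH 7.5 with salts and BSA · Benchmarks – unlabeled CBFb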
RanGTP-Impb inh = inhibitors of RanGTP-importin-beta interaction, primary screen, biochemical, FRET, CFP-Ran, YFP-importin-beta, homogeneous; 300,000 compounds, 1.1% hits; cell-free CFP-Ran/YFP-importin-beta FRET ratio; inhibition, % (test concentration not listed);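 active means more than half of the replicate wells show a fall in the fluorescence ratio signal beyond about 16%, limit read from the data, passing the limit was not always enough; inconclusive means exactly half of the replicate wells pass the set limit; inactive means fewer than half of replicates pass the limit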;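 further: 0% = DMSO wells and 100% = Ran loaded with GDP instead of GTP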
RBBP9 inhibitor = human RBBP9 hydrolase inhibition; recombinant RBBP9, FP-Rh probe fluorescence polarization; inhibition, % at 7.94 µM; 220,000 compounds, 0.2% hits; AID 1515;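 active means inhibition above the campaign mean of all tested compounds plus 3 SD, cut at about 14% in these data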;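 further: plate controls were DMSO wells with RBBP9 for no effect and wells lacking RBBP9 protein for full effect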
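System: RBBP9 protein | Quantity: 2.5 µM RBBP9 dispensing solution, before mixing | Reagent: FP-Rh probe, 375 nM dispensing solution | Timing: Enzyme-compound preincubation 30 min, then probe labeling 45 min, 25 °C | Measured by: Fluorescence polarization | Read-out: % inhibition | Replication: One well per compound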
Active calls of the source: *; u = inconclusive; x = not tested or not shown. Hits are enriched below; roughly 2.9% of the tested compounds scored in any of these assays.

SMILES	Runt-SMMHC FRET	M18AAP inhibitor	Hck Nef HTS	Runt-CBFb FRET	RanGTP-Impb inh	RBBP9 inhibitor
COc1ccc(N2CCN(S(=O)(=O)CCNC(=O)COc3cccc(OC)c3)CC2)cc1	x	7	x	x	2	x
Oc1cc2c(cc1O)C1c3ccc(O)c(O)c3OCC1(O)C2 (stereo unspecified)	59*	80*	-164	63*	x	11
O=C(NCCS(=O)(=O)N1CCN(c2cccc(Cl)c2)CC1)c1cc(=O)c2ccccc2o1	x	0	x	x	1	x
CCCN1C=CC(=CC=C(C#N)C#N)C=C1	-30	3	-3	-14	34*	-9
O=C(O)c1ccc(/C=C2\SC(=S)N(Nc3ccccc3)C2=O)cc1	2	12	-3	23	-2	-2
COc1cccc(CNC(=O)C2CCC(CNS(=O)(=O)c3cccc4cccnc34)CC2)c1 (stereo unspecified)	x	-2	x	x	-5	x
C=CCn1c(=N)c(C(=O)OCC)cc2c(=O)n3cccc(C)c3nc21	x	3	172*	x	x	-5
Cc1ccc2nc(NC(=O)c3ccc4ncsc4c3)sc2c1	6	2	14	1	3	-7
O=C1OC(c2cccs2)=N/C1=C/c1ccc(-c2cccc(C(=O)O)c2)o1	16	8	116*	14	x	-8
CCCCc1cc(=O)oc2cc(O)cc(O)c12	61*	9	-41	35	5	4
CN(C)[C@@H]1C(=O)C(C(=O)NCN2CCCC2)=C(O)[C@@]2(O)C(=O)C3=C(O)c4c(O)cccc4[C@@](C)(O)C3CC12 (stereo partly specified)	9	28*	15	8	x	2
CCOC(=O)c1cc2c(=O)n3ccccc3nc2n(C(C)C)c1=NC(=O)c1ccco1	86*	19	106*	20	0	3
CC1OC(Oc2c(-c3cc(O)c(O)c(O)c3)oc3cc(O)cc(O)c3c2=O)C(O)C(O)C1O (stereo unspecified)	-22	45*	-1	-27	6	-33
C=CCSC1=N/C(=C\c2ccc3c(c2)OCO3)C(=O)S1	0	0	4	1	3	-8
CC(C)(C)c1ccccc1NC(=S)NC1CCCCC1	-3	-20	22	-2	83*	-1
CCC(C)[C@H](NC(=O)N1CCCCC1)C(=O)OC (stereo partly specified)	-5	-1	8	1	23*	-3
CCOC(=O)N1CCC(NC(=O)c2ccc3c(Cl)c4c(nc3c2)CCCC4)CC1	-12	4	-6	0	x	22*
Cc1ccc([N+](=O)[O-])cc1NC(=S)NC(=O)C(C)(C)C	-1	-20	-1	-8	2	-2
COc1ccc(Cc2nnc(SCC(=O)Nc3ncc(C)s3)o2)cc1	0	21	0	0	1	-1
Cc1cc(N)n2nc(C)c(-c3ccccc3)c2n1	-11	-10	2	95*	u	-4
O=C(c1ccccc1)c1ccc2nc(-c3ccco3)c(-c3ccco3)nc2c1	-33	15	58*	5	0	3
Cc1nnc(Sc2c(N)n(C)c(=O)[nH]c2=O)s1	5	-3	0	-1	19*	-5
CSc1ccc(/C=C(\C(=O)O)c2ccc(S(=O)(=O)N3CCCCC3)s2)cc1	26	2	2	9	45*	-11
S=c1[nH]c(-c2ccccc2)cn1/N=C/c1cccc2ccccc12	-12	25	27	29	0	-6
COc1cc(CN2CCN(C(=O)c3ccccc3F)CC2)cc(OC)c1OC	x	-2	x	x	0	x
C=C(C)Cc1c(C)c(C#N)c2nc3ccccc3n2c1N1CCCCC1	32	-5	1	14	29*	5
Oc1c(Br)cc(C=Nc2ccc3nc(-c4ccccc4)[nH]c3c2)c(O)c1Br	-1	29*	30	10	4	10
CCOC(=O)CSC1=C(C#N)C(c2ccccc2OCC)C(C#N)C(=O)N1 (stereo unspecified)	1	12	0	2	10	-10
CCOC(=O)C1=C(CC)Nc2ccccc2N/C1=N\S(=O)(=O)c1cc(Br)ccc1Br	-2	-4	21	-3	-2	-2
CCc1cc[n+](-c2nc3ccccc3nc2[N-]S(=O)(=O)c2ccc(Br)s2)cc1	69*	-5	0	-9	41*	-5
